KDM4C inh = inhibitors of GASC-1 (KDM4C) histone demethylase, primary screen, biochemical, single concentration HTS; actives 0.15% (n = 96,000); inhibition, % at 12.5 µM; GST-KDM4C 2-372, H3K9me3 peptide, LANCE TR-FRET; Lysine-specific demethylase 4C (Homo sapiens), Q9H3R0;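 active means mean replicate inhibition above about 25%, with at least 55% of replicates also reaching it, limit read from the data, passing the limit was not always enough; inconclusive means only one of those two conditions met; inactive means neither condition met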
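material = GST-tagged GASC-1 (JMJD2C) catalytic fragment, aa 2-372 | amount = enzyme final amount 10 nM | medium = HEPES buffer, pH 7.5, plus ascorbate | also added = H3K9me3 peptide substrate, Fe(II), 2-oxoglutarate | dosing = single dose | times = 30 min demethylation and 1 h detection at room temperature | detection = LANCE TR-FRET | read-out basis = Fall in 671/618 emission ratio as inhibition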
Pf Dd2 growth = P. falciparum Dd2 growth inhibitors, primary screen, SYBR Green fluorescence, single dose replicates. 72 h; hits give low values. activity change, % at 10 µM. AID 1159554, 2015. actives 2.3% (n = 94,000); in the data active means activity change below about -80%; inconclusive means no clear call, values can overlap the other calls
T cruzi growth-1 = T. cruzi intracellular proliferation inhibitors, primary screen, cell-based, beta-gal Tulahuen parasites, NIH3T3 host, luminescence. inhibition, % at 8.34 µM. actives 5.9% (n = 77,000). T. cruzi beta-gal in NIH3T3, GalScreen luminescence, 90 h. AID 624255, 2012;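 active means mean inhibition above about 93%, with at least 55% of replicates each passing it, limit read from the data, passing the limit was not always enough; inconclusive means only one of those two conditions holds; inactive means neither condition holds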
IDH1 R132H inh = inhibitors of IDH1 R132H reductase, primary screen, biochemical, plate reader, single point; diaphorase/resazurin fluorescence, 60 min; inhibition, % at 10 µM; actives 0.18% (n = 70,000); AID 624101, 2012; in the data active means inhibition above about 34%; inconclusive means no clear call, values can overlap the other calls; inactive means below about 11%
Target sequence (O75874 whole entry R132H): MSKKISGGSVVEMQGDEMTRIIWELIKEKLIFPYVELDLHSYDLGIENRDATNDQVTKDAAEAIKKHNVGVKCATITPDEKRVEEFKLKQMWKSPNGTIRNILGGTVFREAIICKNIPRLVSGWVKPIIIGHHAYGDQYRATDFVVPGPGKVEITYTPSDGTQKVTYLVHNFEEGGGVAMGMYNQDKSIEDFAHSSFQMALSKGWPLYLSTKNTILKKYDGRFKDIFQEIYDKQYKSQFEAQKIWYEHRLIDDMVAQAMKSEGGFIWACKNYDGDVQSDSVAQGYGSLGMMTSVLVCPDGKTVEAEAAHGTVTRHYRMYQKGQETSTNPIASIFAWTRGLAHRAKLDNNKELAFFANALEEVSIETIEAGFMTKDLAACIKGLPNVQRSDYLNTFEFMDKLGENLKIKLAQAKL
T cruzi growth-2 = T. cruzi intracellular proliferation inhibitors, confirmation, cell-based, NIH3T3 host, beta-gal parasite, luminescence, cherry-pick; shares compounds with T cruzi growth-1; T. cruzi beta-gal in NIH3T3, GalScreen luminescence, 90 h; inhibition, % at 8.35 µM; actives 72% (n = 5,600); AID 651739, 2012;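 active means mean replicate inhibition above about 95% and at least 55% of replicates individually reaching it, limit read from the data; inconclusive means only one of the two criteria is met; inactive means neither criterion is met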
T cruzi growth-3 = inhibitors of intracellular T. cruzi replication, confirmation, NIH3T3 host cells, beta-gal parasites, cherry-pick, set 2. shares compounds with T cruzi growth-1. T. cruzi beta-gal in NIH3T3, GalScreen luminescence, 90 h. inhibition, % at 2.09 µM. actives 21% (n = 5,600). AID 651740, 2012;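 active means mean inhibition above about 95%, with at least 55% of replicates also reaching it, limit read from the data; inconclusive means meets just one of the two conditions; inactive means meets neither condition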
3T3 cytotox = cytotoxicity in mouse NIH/3T3 fibroblasts, confirmation, cytotoxicity control for T. cruzi proliferation inhibitor project, cell-based, cherry-pick, single point. shares compounds with T cruzi growth-1. NIH/3T3 viability, CellTiter-Glo ATP luminescence, 90 h. cytotoxicity (signal decrease), % at 8.35 µM. actives 14% (n = 5,600). AID 651742, 2012;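 active means mean signal decrease across replicates above about 35% based on untreated-well scatter, with enough replicates individually passing, limit read from the data; inconclusive means no rule stated though some were filed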
NIH3T3 tox 2 = NIH/3T3 fibroblast cytotoxicity, confirmation, cytotoxicity control, cell-based, cherry-pick, single point, set 2; shares compounds with T cruzi growth-1; NIH/3T3 viability, CellTiter-Glo ATP luminescence, 90 h; inhibition, % at 24.9 µM; actives 56% (n = 5,600);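 active means mean loss of cell viability signal at or above a set limit, and enough replicates individually reaching it; inconclusive means meets only the mean limit or only the replicate share; inactive means meets neither condition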
A number is an active result; – = inactive; ? = inconclusive; · = no result shown. An excerpt weighted towards active compounds, which were near 5.8% of everything screened.

SMILES	KDM4C inh	Pf Dd2 growth	T cruzi growth-1	IDH1 R132H inh	T cruzi growth-2	T cruzi growth-3	3T3 cytotox	NIH3T3 tox 2
Cc1ccc(S(=O)(=O)N(C)C[C@@H]2OCCCC[C@H](C)Oc3ccc(NC(=O)C4CCCCC4)cc3C(=O)N([C@@H](C)CO)C[C@@H]2C)cc1	–	–	–	–	·	·	·	·
C[C@H](CO)N1C[C@H](C)[C@@H](CN(C)Cc2ccc(-c3ccccc3)cc2)Oc2c(NC(=O)c3ccncc3)cccc2C1=O	–	–	102.1	·	104.6	98.2	49.4	36.0
C[C@]1(O)CC[C@@H]2C(C(=O)O)=CO[C@@H](O[C@@H]3O[C@H](COC(=O)/C=C/c4ccc(O)c(O)c4)[C@@H](O)[C@H](O)[C@H]3O)[C@@H]21	·	·	·	–	·	·	·	·
Cc1ccc(-c2ccc3c(c2)O[C@H](CN(C)Cc2cccnc2)[C@H](C)CN([C@@H](C)CO)S3(=O)=O)cc1	–	–	108	–	97	–	46	95
COc1cccc(C#Cc2ccc([C@@H]3[C@H](C#N)N(C(=O)C4CC4)[C@H]3CO)cc2)c1	–	–	?	·	–	112	–	25
C[C@@H]1CN([C@@H](C)CO)C(=O)c2cc(NC(=O)Cc3ccccc3)ccc2O[C@H]1CN(C)Cc1ccc(Oc2ccccc2)cc1	–	–	–	·	·	·	·	·
N#C[C@H]1N[C@H](CO)[C@H]1c1ccc(C#Cc2ccc(F)cc2)cc1	–	–	101.3	·	101.1	–	–	–
O=S(=O)(c1ccccc1F)N1CCCCN2[C@H](CO)[C@H](c3ccc(-c4cccnc4)cc3)[C@H]2C1	–	–	?	·	–	–	–	?
Cc1ccccc1-n1nnnc1SCC(=O)Nc1cccc(Cl)c1Cl	·	·	·	–	·	·	·	·
O=C(Nc1ccccc1)N1CCCCN2[C@H](C1)[C@H](c1ccc(C3=CCCCC3)cc1)[C@@H]2CO	–	–	110	·	109	–	–	79
C[C@@H]1CN([C@H](C)CO)C(=O)c2cccc(NC(=O)Nc3ccc(F)cc3)c2O[C@H]1CN(C)Cc1ccc(Oc2ccccc2)cc1	–	–	115	·	101	–	–	46
C[C@@H]1CN([C@H](C)CO)C(=O)c2cccc(NC(=O)NC3CCCCC3)c2O[C@H]1CN(C)Cc1ccc(Oc2ccccc2)cc1	–	–	?	·	98.4	107.7	–	104.4
COc1ccc(CN(C)C[C@H]2OCCCC[C@H](C)Oc3ccc(NC(=O)C4CCCCC4)cc3C(=O)N([C@@H](C)CO)C[C@@H]2C)cc1	–	–	104	–	107	–	–	69
Cc1nnc(SCC(=O)Nc2cccc(F)c2)s1	·	·	·	–	·	·	·	·
CCN(CC)CCNc1ncnc(N)c1[N+](=O)[O-]	·	·	·	–	·	·	·	·
O=C(Cn1cnc2ccccc2c1=O)Nc1ccc2c(c1)Cc1ccccc1-2	·	·	·	–	·	·	·	·
C[C@@H]1CN([C@H](C)CO)S(=O)(=O)c2ccc(C3=CCCC3)cc2O[C@@H]1CN(C)C(=O)C1CCCCC1	–	–	115	·	102	–	?	–
CC(C)C#Cc1ccc2c(c1)O[C@@H](CN(C)Cc1cccnc1)[C@@H](C)CN([C@H](C)CO)S2(=O)=O	–	–	?	·	99	–	–	–
C[C@H](CO)N1C[C@H](C)[C@@H](CN(C)Cc2ccc(C(=O)Nc3ccccc3N)cc2)Oc2c(NC(=O)c3ccncc3)cccc2C1=O	–	–	?	·	101.6	–	–	25.0
Cc1ccc(C)c(NC(=O)CSc2cc(C)c3ccccc3n2)c1	·	·	·	–	·	·	·	·
COc1cccc(-c2ccc3c(c2)O[C@@H](CN(C)C(=O)C2CC2)[C@@H](C)CN([C@@H](C)CO)S3(=O)=O)c1	–	–	105	·	–	–	–	45
COc1ccc(-c2nnc3c4ccccc4c(C)nn23)cc1S(=O)(=O)N1CCN(C)CC1	·	·	·	–	·	·	·	·
C[C@@H]1CN([C@H](C)CO)C(=O)c2cccc(NC(=O)C3CCOCC3)c2O[C@H]1CN(C)C(=O)Nc1cccc2ccccc12	–	–	102.9	·	–	–	–	?
CN(C)CC(=O)N1[C@H](C#N)[C@H](c2ccc(C#CC3CCCCC3)cc2)[C@@H]1CO	–	–	–	·	·	·	·	·
O=C(C[C@H]1C[C@@H]2c3cc(NC(=O)Nc4ccccc4)ccc3O[C@@H]2[C@H](CO)O1)NCc1cccc(F)c1	–	–	–	–	·	·	·	·
SMILES	KDM4C inh	Pf Dd2 growth	T cruzi growth-1	IDH1 R132H inh	T cruzi growth-2	T cruzi growth-3	3T3 cytotox	NIH3T3 tox 2
O=C(Cn1cnc2ccccc2c1=O)Nc1ccc2c(c1)oc1ccccc12	·	·	·	–	·	·	·	·
COc1ccccc1-c1ccc2c(c1)[C@H]1[C@H](CCN1C(=O)C1CCOCC1)[C@@H](CO)N2	–	–	100	·	106	–	–	–
Cc1ccnc(NC(=O)Cn2cnc3c2c(=O)n(C)c(=O)n3C)n1	·	·	·	–	·	·	·	·
COc1ccc2c3c(n(C)c2c1)[C@H](CO)NCC31CN(CC2CCOCC2)C1	–	–	·	·	·	·	·	·
O=C(NCc1c(OC(=O)c2cccc([N+](=O)[O-])c2)ccc2ccccc12)c1ccccc1	·	·	·	–	·	·	·	·
C[C@H]1CN([C@@H](C)CO)C(=O)c2cccc(NC(=O)C3CCOCC3)c2O[C@H]1CN(C)C(=O)Nc1cccc2ccccc12	–	–	–	–	·	·	·	·
COc1ccc(S(=O)(=O)N(C)C[C@H]2OCCCC[C@H](C)Oc3ccc(NC(=O)Nc4cccc5ccccc45)cc3C(=O)N([C@@H](C)CO)C[C@@H]2C)cc1	–	–	–	·	·	·	·	·
O=C(c1ccc(F)cc1)N1CC(=O)N2[C@H](CO)[C@@H](c3ccc(C#Cc4ccc(F)cc4)cc3)[C@H]2C1	–	–	·	·	·	·	·	·
O=C(CN1C(=O)C2C3C=CC(C4CC34)C2C1=O)Oc1ccccc1C(=O)Oc1ccccc1 (configuration not stated)	·	·	·	–	·	·	·	·
CC(C)CC#Cc1ccc2c(c1)O[C@H](CN(C)C(=O)c1cccc(F)c1)[C@H](C)CN([C@@H](C)CO)S2(=O)=O	–	–	120.0	–	104.4	105.7	–	104.0

Screens from PubChem.
